Reference: article PMC6977399 (Clinical Pharmacology and Therapeutics, 2019)

How the values were obtained:
[1] = Fenebrutinib plasma exposure at 200 mg b.i.d. in the clinical DDI study; assay type: in vivo; settings: human, oral, observed Cmax at steady-state, data not shown
[2] = biological target: CYP3A; test: Time-dependent inhibition of CYP3A in human liver microsomes; assay type: in vitro ADME; settings: for kinact: human
[3] = test system: CYP3A; test: Reversible CYP3A inhibition in human liver microsomes; assay type: in vitro ADME; settings: MDZ and testosterone as probe substrates
Summary of the method: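 Test compound was pre-incubated for 10 min at 37°C with pooled human liver microsomes containing an isoform-selective substrate. Metabolite formation was expressed as % control activity, calculated as the peak area ratio with compound divided by the peak area ratio without compound, ×100.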

[4] = biological target: T1, CYP1A2 (Homo sapiens, UniProt P05177); test: CYP inhibition in human liver microsomes; assay type: in vitro ADME; settings: up to 50 μM
T1 sequence (P05177 1-516): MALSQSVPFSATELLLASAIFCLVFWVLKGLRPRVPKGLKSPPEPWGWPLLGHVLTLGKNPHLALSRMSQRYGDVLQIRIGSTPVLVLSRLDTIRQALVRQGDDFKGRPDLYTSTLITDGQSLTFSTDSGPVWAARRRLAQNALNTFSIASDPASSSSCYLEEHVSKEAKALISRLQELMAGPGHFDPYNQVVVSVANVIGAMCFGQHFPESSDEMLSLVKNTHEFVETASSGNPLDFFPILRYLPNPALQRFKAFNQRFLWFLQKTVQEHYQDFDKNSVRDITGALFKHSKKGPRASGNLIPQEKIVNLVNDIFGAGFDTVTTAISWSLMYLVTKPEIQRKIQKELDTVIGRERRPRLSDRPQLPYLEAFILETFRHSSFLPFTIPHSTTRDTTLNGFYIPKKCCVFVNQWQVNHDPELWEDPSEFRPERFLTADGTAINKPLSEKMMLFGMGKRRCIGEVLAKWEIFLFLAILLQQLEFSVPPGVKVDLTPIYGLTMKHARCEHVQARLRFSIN
Summary of the method: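 Reversible inhibition: test compound pre-incubated 10 min at 37°C with pooled human liver microsomes plus an isoform-selective probe substrate. Reaction started with NADPH (1.3 mM), then quenched with 3% formic acid in acetonitrile containing internal standard. CYP-specific metabolite formation measured by LC-MS/MS. Activity expressed as % control = (peak area ratio with compound / without compound) × 100.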

[5] = biological target: CYP2D6 (Homo sapiens, UniProt P10635); test: CYP inhibition in human liver microsomes; assay type: in vitro ADME; settings: up to 15 μM
[6] = biological target: T2, human OAT3 (Homo sapiens, UniProt Q8TCC7); test: Inhibition of OAT3-mediated estrone-3-sulfate uptake in HEK293 cells; assay type: in vitro ADME
T2 sequence (Q8TCC7 1-542): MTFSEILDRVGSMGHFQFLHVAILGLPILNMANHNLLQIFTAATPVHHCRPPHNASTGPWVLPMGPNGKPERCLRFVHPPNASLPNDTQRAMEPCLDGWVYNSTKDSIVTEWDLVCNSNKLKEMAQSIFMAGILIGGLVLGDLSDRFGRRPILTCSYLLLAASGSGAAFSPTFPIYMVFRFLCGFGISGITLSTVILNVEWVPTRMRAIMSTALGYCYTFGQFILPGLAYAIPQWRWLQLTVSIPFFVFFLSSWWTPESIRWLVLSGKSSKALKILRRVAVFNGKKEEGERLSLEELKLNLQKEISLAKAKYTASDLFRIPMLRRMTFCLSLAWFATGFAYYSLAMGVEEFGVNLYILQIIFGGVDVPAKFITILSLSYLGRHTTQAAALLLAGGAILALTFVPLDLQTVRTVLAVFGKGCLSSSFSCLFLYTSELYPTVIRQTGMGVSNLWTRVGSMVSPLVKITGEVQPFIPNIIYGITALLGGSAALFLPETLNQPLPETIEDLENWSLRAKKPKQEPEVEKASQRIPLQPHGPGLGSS
Summary of the method: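 HEK293 cells stably expressing human OAT3, with mock-transfected HEK293 as control cells. Uptake was run at 37°C in HK buffer (pH 7.4) with 1 μM ³H-estrone-3-sulfate plus test compound or DMSO vehicle. Cells were washed twice, lysed in 0.1 M NaOH, and counted by liquid scintillation. Transporter-specific uptake was taken as uptake in transfected cells minus uptake in control cells.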

Sequence of CYP2D6 (P10635 whole entry): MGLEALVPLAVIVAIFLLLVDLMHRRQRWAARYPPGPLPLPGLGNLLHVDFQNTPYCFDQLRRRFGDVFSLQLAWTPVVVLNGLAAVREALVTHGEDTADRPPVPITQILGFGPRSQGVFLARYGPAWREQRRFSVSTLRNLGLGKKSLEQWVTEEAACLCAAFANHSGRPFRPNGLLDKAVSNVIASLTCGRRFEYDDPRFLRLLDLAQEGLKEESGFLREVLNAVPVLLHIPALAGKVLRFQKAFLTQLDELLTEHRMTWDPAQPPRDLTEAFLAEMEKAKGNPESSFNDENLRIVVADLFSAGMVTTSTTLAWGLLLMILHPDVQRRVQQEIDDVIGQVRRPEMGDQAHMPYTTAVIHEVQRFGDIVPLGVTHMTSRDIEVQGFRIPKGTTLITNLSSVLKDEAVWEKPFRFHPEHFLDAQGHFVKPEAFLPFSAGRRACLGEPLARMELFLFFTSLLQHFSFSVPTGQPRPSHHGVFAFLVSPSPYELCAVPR

## C[C@H]1CN(C2COC2)CCN1c1ccc(Nc2cc(-c3ccnc(N4CCn5c(cc6c5CC(C)(C)C6)C4=O)c3CO)cn(C)c2=O)nc1 [fenebrutinib]
[1]
  Cmax: ~1000 nM
[2]
  kinact/Ki ratio, CYP3A: 23.3 M⁻¹ s⁻¹
[2]; MDZ and testosterone as probe substrates
  time-dependent inhibition (TDI) of CYP3A: TDI was observed
[2]; probe midazolam (50 µM)
  kinact: 0.00019 s⁻¹
[2]; probe testosterone (250 µM)
  kinact: 0.00025 s⁻¹
[3]
  reversible CYP3A inhibition: no reversible CYP3A inhibition
[4]
  reversible or time-dependent inhibition of CYP1A2: No reversible or time‐dependent inhibition
[5]
  reversible or time-dependent inhibition of CYP2D6: No reversible or time‐dependent inhibition
[6]; at clinically relevant concentrations
  inhibition of OAT3 uptake transporter: no evidence of inhibition
[6]; up to 30 μM, the highest concentration tested, HEK293 cells
  influence on OAT3-mediated accumulation of estrone-3-sulfate: did not influence
